Assay results: ChEMBL document CHEMBL2321736 (ACS Med Chem Lett, 2013)
≈ marks a conversion by molar mass, not a printed value.

Experiments:
[1] = Thermodynamic solubility of the compound at pH 7.4; type: physicochemical; settings: buffer, read-out: Therm_solubility
Summary of the method: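 Thermodynamic solubility measured at pH 7.4.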

[2] = Volume of distribution in Sprague-Dawley rat at 0.5 mg/kg, iv; type: ADME, organism-based; design: dose 0.5 mg/kg, route intravenous; settings: in vivo
Summary of the method: (§1)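 Male Sprague−Dawley rats given 0.5 mg/kg iv in 60% NMP solution, n = 3. Brain/plasma value is the unbound brain to unbound plasma AUC ratio after this iv dose.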

[3] = Plasma clearance in Sprague-Dawley rat at 0.5 mg/kg, iv; type: ADME, organism-based; design: dose 0.5 mg/kg, route intravenous; summary of the method: as §1
[4] = Ratio of unbound drug level in brain to plasma in Sprague-Dawley rat at 0.5 mg/kg, iv; type: ADME, organism-based; design: dose 0.5 mg/kg, route intravenous; settings: read-out: K(p,uu,brain); summary of the method: as §1
[5] = Plasma clearance in beagle dog at 0.5 mg/kg, iv and 1 mg/kg, po; type: ADME, organism-based, Canis lupus familiaris
Summary of the method: (§2)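 Male Beagle dogs, n = 3. iv dose 0.5 mg/kg in 30% NMP solution; oral dose 1 mg/kg as aqueous suspension of 1% RC591 + 0.2% tween80.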

[6] = Oral bioavailability in beagle dog at 1 mg/kg; type: ADME, organism-based, Canis lupus familiaris; settings: in vivo; summary of the method: as §2

solubility thermodynamic [1] [µg/mL]	Vd [2] [L/kg]	clearance [3] [mL/min/kg]	Kp uu [4]	clearance [5] [mL/min/kg]	bioavailability [6] [%]	SMILES
< 0.9						CNc1nc(Nc2cc(F)c(C(=O)N3CCOCC3)cc2OC)ncc1C(F)(F)F
	0.88	35	0.26			CNc1nc(Nc2cnn(CC(C)(C)O)c2C)ncc1C(F)(F)F
20 (≈ 54.8 µM)	2.5	21	0.37	22	31	CNc1nc(Nc2cnn(CC(C)(C)O)c2Cl)ncc1C(F)(F)F
